Measured values: ChEMBL document CHEMBL4118065, “Design, synthesis and antimycobacterial activity of novel imidazo[1,2-a]pyridine-3-carboxamide derivatives” (Eur J Med Chem, 2017)
In brackets after ≈: the same amount, converted by molar mass.

How the values were obtained:
[1] = system: Mycobacterium tuberculosis; assay: Antimycobacterial activity against isoniazid/rifampicin-resistant Mycobacterium tuberculosis MTB11168 after 7 days by microplate Alamar blue assay; assay type: functional; details: MTB11168, 168 h
How it was run: (§1)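 MABA against replicating M. tuberculosis. Cells grown to late log phase (70–100 Klett units) in 7H9 broth with 0.2% glycerol, 0.05% Tween 80 and 10% ADC. They were washed in PBS, filtered (8 µm) and frozen. Twofold compound dilutions received 2×10^5 CFU per well at 37 °C. Tween 80 and Alamar blue were added on day 7, then 16–24 h more. Fluorescence read at 530/590 nm. MIC = lowest concentration giving ≥90% fluorescence reduction versus bacterium-only controls.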

[2] = system: Mycobacterium tuberculosis; assay: Antimycobacterial activity against isoniazid/rifampicin-resistant Mycobacterium tuberculosis MTB9160 after 7 days by microplate Alamar blue assay; assay type: functional; details: MTB9160, 168 h; how it was run: as §1

| Structure (SMILES) | MIC90 [1] [µM] | MIC90 [2] [µM] |
| --- | --- | --- |
| Cc1ccc2nc(C)c(C(=O)NCCOc3ccc(Br)cc3)n2c1 | < 0.041 | 0.2 (≈ 0.0777 µg/mL) |
| COc1ccc(NCCNC(=O)c2c(C)nc3ccc(C)cn23)cc1 | 1.47 (≈ 0.497 µg/mL) | 2.64 (≈ 0.893 µg/mL) |
| Cc1ccc2nc(C)c(C(=O)NCCNc3ccc(C(C)(C)C)cc3)n2c1 | 1.37 (≈ 0.499 µg/mL) | 0.57 (≈ 0.208 µg/mL) |
| NNC(=O)c1ccncc1 [ISONIAZID] | > 291 | > 291 |
| CO[C@H]1/C=C/O[C@@]2(C)Oc3c(C)c(O)c4c(O)c(c(/C=N/N5CCN(C)CC5)c(O)c4c3C2=O)NC(=O)/C(C)=C\C=C\[C@H](C)[C@H](O)[C@@H](C)[C@@H](O)[C@@H](C)[C@H](OC(C)=O)[C@@H]1C [RIFAMPIN] | > 57 | > 57 |
